According to ChEMBL document CHEMBL1128453, “Peptidyl alpha-ketoheterocyclic inhibitors of human neutrophil elastase. 3. In vitro and in vivo potency of a series of peptidyl alpha-ketobenzoxazoles” (J Med Chem, 1995):

Assays:
Neutrophil elastase = target: T1, Neutrophil elastase (Homo sapiens, UniProt P08246); assay: Inhibition of human neutrophil elastase-catalyzed hydrolysis of the synthetic substrate MeO-Suc-Ala-Ala-Pro-Val-pNa
T1 sequence (P08246 whole entry): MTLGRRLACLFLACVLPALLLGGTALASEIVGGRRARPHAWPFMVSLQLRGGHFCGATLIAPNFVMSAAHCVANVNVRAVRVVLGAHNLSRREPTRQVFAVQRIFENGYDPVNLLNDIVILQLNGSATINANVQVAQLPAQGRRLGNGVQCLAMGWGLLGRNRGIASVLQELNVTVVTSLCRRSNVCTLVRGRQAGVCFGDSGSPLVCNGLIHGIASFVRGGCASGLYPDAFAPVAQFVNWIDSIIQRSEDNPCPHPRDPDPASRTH

[1] = target: T2, Neutrophil elastase (Homo sapiens) (UniProt P08246); settings: Lung
T2 sequence (whole entry): T1 sequence (P08246 whole entry)

[2] = Percent reduction in leukocytes following elastase challenge/treatment.; type: functional; set-up: concentration or dose not given beside the values
Summary of the method: (§1)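 Male Syrian hamsters (90–110 g), anaesthetised with brevital sodium (30 mg/kg ip), received intratracheal HNE (400 μg in 0.01 M PBS). Test agent was given intratracheally, either admixed with the enzyme or predosed (shortest interval 6 h). Dose interval is the longest with significant lesion inhibition. At 24 h, wet lung weight/body weight and lavage red/white cells (Coulter) were measured. Results are % reduction scaled between the HNE and saline controls (p = 0.05).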

[3] = Percentage reduction in erythrocytes following elastase challenge/treatment.; type: functional; set-up: concentration or dose not given beside the values; summary of the method: as §1
Cricetinae gen. sp. [4] = assay: Dose interval reported as the longest interval at which significant inhibition of HNE induced uM Dose of HNE used was 400 ug/hamster; type: functional; summary of the method: as §1
Cricetinae gen. sp. [5] = assay: Compound is evaluated for wet lung weight (LW) relative to body weight (Bw).Value is statistically significant relative to control (p = 0.05).; type: functional; summary of the method: as §1
[6] = Evaluated for the percent reduction relative to HNE and saline controls of red blood cells; type: functional; summary of the method: as §1
[7] = Evaluated for the percent reduction relative to HNE and saline controls of white blood cells; type: functional; summary of the method: as §1
[8] = Evaluated for the percent reduction relative to HNE and saline controls of red blood cells. An asterisk (*) indicates (p = 0.05).; type: functional; summary of the method: as §1

COc1ccc2oc(C(=O)[C@@H](NC(=O)[C@@H]3CCCN3C(=O)[C@@H](NC(=O)OCc3ccccc3)C(C)C)C(C)C)nc2c1
Ki (Neutrophil elastase): 1.9 nM

CC(C)[C@H](NC(=O)[C@@H]1CCCN1C(=O)[C@@H](NC(=O)c1ccc(C(=O)NS(=O)(=O)C(C)C)cc1)C(C)C)C(=O)c1nc2ccccc2o1
Lw/Bw [1]: 68 | Reduction [2]: 70% | Ki (Neutrophil elastase): 1.5 nM | Reduction [3]: 60%

COC(=O)c1ccc2oc(C(=O)[C@@H](NC(=O)[C@@H]3CCCN3C(=O)[C@@H](NC(=O)c3ccc(C(=O)NS(=O)(=O)c4ccc(Cl)cc4)cc3)C(C)C)C(C)C)nc2c1
Lw/Bw [1]: 67 | Reduction [2]: -32% | Ki (Neutrophil elastase): 0.1 nM | Reduction [3]: 71%

CC(C)[C@H](NC(=O)[C@@H]1CCCN1C(=O)[C@@H](NC(=O)c1ccc(C(=O)NS(=O)(=O)c2ccc(Cl)cc2)cc1)C(C)C)C(=O)c1nc2ccccc2o1
Reduction [2]: 84% | Dose interval (Cricetinae gen. sp. [4]): 6 h | Reduction [3]: 80%

CC(C)[C@H](NC(=O)[C@@H]1CCCN1C(=O)[C@@H](NC(=O)c1ccc(S(N)(=O)=O)cc1)C(C)C)C(=O)c1nc2ccccc2o1
Reduction [2]: -42% | Reduction [3]: -44%

CC(C)[C@H](NC(=O)[C@@H]1CCCN1C(=O)[C@@H](NC(=O)OCc1ccccc1)C(C)C)C(=O)c1nc2cc(C(=O)O)ccc2o1
Ki (Neutrophil elastase): 4.2 nM

COC(=O)c1ccc2oc(C(=O)[C@@H](NC(=O)[C@@H]3CCCN3C(=O)[C@@H](NC(=O)c3ccc(NC(=O)NS(=O)(=O)c4ccc(Cl)cc4)cc3)C(C)C)C(C)C)nc2c1
Lw/Bw [1]: 48 | Reduction [2]: -31% | Ki (Neutrophil elastase): 0.06 nM | Reduction [3]: 13%

COc1ccc2oc(C(=O)[C@@H](NC(=O)[C@@H]3CCCN3C(=O)[C@@H](NC(=O)c3ccc(C(=O)NS(=O)(=O)c4ccc(Cl)cc4)cc3)C(C)C)C(C)C)nc2c1
Lw/Bw [1]: 48 | Reduction [2]: 24% | Ki (Neutrophil elastase): 0.66 nM | Reduction [3]: 21%

CC(C)[C@H](NC(=O)[C@@H]1CCCN1C(=O)[C@@H](NC(=O)c1ccc(C(=O)NS(=O)(=O)c2ccc(Cl)cc2)cc1)C(C)C)C(=O)c1nc2cc(C(=O)O)ccc2o1
Lw/Bw [1]: 63 | Reduction [2]: 66% | Ki (Neutrophil elastase): 0.65 nM | Reduction [3]: 94%

CC(C)[C@H](NC(=O)[C@@H]1CCCN1C(=O)[C@@H](NC(=O)c1ccc(C(=O)OC(C)(C)C)cc1)C(C)C)C(=O)c1nc2ccccc2o1
Lw/Bw (Cricetinae gen. sp. [5]): 41 | Reduction [6]: 29% | Reduction [7]: -14%

COC(=O)Cc1ccc2oc(C(=O)[C@@H](NC(=O)[C@@H]3CCCN3C(=O)[C@@H](NC(=O)OCc3ccccc3)C(C)C)C(C)C)nc2c1
Ki (Neutrophil elastase): 1.1 nM

CC(C)[C@H](NC(=O)[C@@H]1CCCN1C(=O)[C@@H](NC(=O)OCc1ccccc1)C(C)C)C(=O)c1nc2cc(C(=O)ON)ccc2o1
Ki (Neutrophil elastase): 1 nM

CC(C)[C@H](NC(=O)[C@@H]1CCCN1C(=O)[C@@H](NC(=O)OCc1ccccc1)C(C)C)C(=O)c1nc2cc(CC(=O)O)ccc2o1
Ki (Neutrophil elastase): 4.4 nM

CC(C)[C@H](NC(=O)[C@@H]1CCCN1C(=O)[C@@H](NC(=O)OCc1ccccc1)C(C)C)C(=O)c1nc2cc(CO[Si](C)(C)C(C)(C)C)ccc2o1
Ki (Neutrophil elastase): 0.43 nM

COC(=O)c1ccc2nc(C(=O)[C@@H](NC(=O)[C@@H]3CCCN3C(=O)[C@@H](NC(=O)c3ccc(C(=O)NS(=O)(=O)c4ccc(Cl)cc4)cc3)C(C)C)C(C)C)oc2c1
Reduction [2]: 72% | Reduction [3]: 76%

CC(C)[C@H](NC(=O)[C@@H]1CCCN1C(=O)[C@@H](NC(=O)c1ccc(NC(=O)NS(=O)(=O)c2ccc(Cl)cc2)cc1)C(C)C)C(=O)c1nc2ccccc2o1
Reduction [2]: 82% | Dose interval (Cricetinae gen. sp. [4]): 6 h | Reduction [3]: 68%

CC(C)[C@H](NC(=O)[C@@H]1CCCN1C(=O)[C@@H](NC(=O)OCc1ccccc1)C(C)C)C(=O)c1nc2cc(Cl)ccc2o1
Ki (Neutrophil elastase): 1.1 nM

COC(=O)c1ccc(C(=O)N[C@H](C(=O)N2CCC[C@H]2C(=O)N[C@H](C(=O)c2nc3ccccc3o2)C(C)C)C(C)C)cc1
Reduction [2]: -5% | Reduction [6]: 17%

CC(C)[C@H](NC(=O)[C@@H]1CCCN1C(=O)[C@@H](NC(=O)c1ccc(C(=O)NS(C)(=O)=O)cc1)C(C)C)C(=O)c1nc2ccccc2o1
Lw/Bw [1]: 87 | Reduction [2]: 78% | Ki (Neutrophil elastase): 4.6 nM | Reduction [3]: 84%

CC(C)[C@H](NC(=O)[C@@H]1CCCN1C(=O)[C@@H](NC(=O)c1ccc(C(=O)NS(=O)(=O)c2ccc(Cl)cc2)cc1)C(C)C)C(=O)c1nc2cc(O)ccc2o1
Lw/Bw [1]: 38 | Reduction [2]: 40% | Reduction [3]: 57%

CC(C)[C@H](NC(=O)[C@@H]1CCCN1C(=O)[C@@H](NC(=O)OCc1ccccc1)C(C)C)C(=O)c1nc2cc(C#N)ccc2o1
Ki (Neutrophil elastase): 1.8 nM

COC(=O)c1ccc2nc(C(=O)[C@@H](NC(=O)[C@@H]3CCCN3C(=O)[C@@H](NC(=O)OCc3ccccc3)C(C)C)C(C)C)oc2c1
Ki (Neutrophil elastase): 0.55 nM

CC(C)[C@H](NC(=O)[C@@H]1CCCN1C(=O)[C@@H](NC(=O)OCc1ccccc1)C(C)C)C(=O)c1nc2cc(CO)ccc2o1
Ki (Neutrophil elastase): 2.4 nM

COC(=O)c1ccc2oc(C(=O)[C@@H](NC(=O)[C@@H]3CCCN3C(=O)[C@@H](NC(=O)OCc3ccccc3)C(C)C)C(C)C)nc2c1
Ki (Neutrophil elastase): 0.37 nM

COC(=O)c1ccc2oc(C(=O)[C@@H](NC(=O)[C@@H]3CCCN3C(=O)[C@@H](NC(=O)c3ccc(NS(=O)(=O)C(F)(F)F)cc3)C(C)C)C(C)C)nc2c1
Lw/Bw [1]: 71 | Reduction [2]: 77% | Ki (Neutrophil elastase): 0.3 nM | Reduction [3]: 82%

COC(=O)c1ccc2oc(C(=O)[C@@H](NC(=O)[C@@H]3CCCN3C(=O)[C@@H](NC(=O)c3ccc(S(N)(=O)=O)cc3)C(C)C)C(C)C)nc2c1
Lw/Bw [1]: 15 | Reduction [2]: 30% | Reduction [3]: -32%

CC(C)[C@H](NC(=O)[C@@H]1CCCN1C(=O)[C@@H](NC(=O)c1ccc(C(=O)NS(=O)(=O)c2ccccc2)cc1)C(C)C)C(=O)c1nc2ccccc2o1
Lw/Bw [1]: 29 | Reduction [2]: 64% | Ki (Neutrophil elastase): 0.5 nM | Dose interval (Cricetinae gen. sp. [4]): 6 h | Reduction [3]: 58%

CC(C)[C@H](NC(=O)[C@@H]1CCCN1C(=O)[C@@H](NC(=O)c1ccc(NC(=O)NS(=O)(=O)c2ccccc2)cc1)C(C)C)C(=O)c1nc2ccccc2o1
Lw/Bw [1]: 63 | Reduction [2]: 31% | Ki (Neutrophil elastase): 0.6 nM | Reduction [3]: 62%

CC(C)[C@H](NC(=O)[C@@H]1CCCN1C(=O)[C@@H](NC(=O)c1ccc(C(=O)O)cc1)C(C)C)C(=O)c1nc2ccccc2o1
Reduction [2]: -1% | Reduction [8]: 49%

CC(C)[C@H](NC(=O)[C@@H]1CCCN1C(=O)[C@@H](NC(=O)c1ccc(C(=O)NS(=O)(=O)c2ccc(Cl)cc2)cc1)C(C)C)C(=O)c1nc2cc(CO)ccc2o1
Lw/Bw [1]: 30 | Reduction [2]: 39% | Ki (Neutrophil elastase): 0.66 nM | Reduction [3]: 46%
